# Measured values as given in ChEMBL document CHEMBL5674868, “Cancer Cells Hijack PRC2 to Modify Multiple Cytokine Pathways” (PLoS One, 2015).
# Activity calls are given as the source filed them. The rule behind the calls is not given here.
# What was measured:
# Type in all cases: cell-based
# [1] = biological target: Histone-lysine N-methyltransferase EZH2 (Homo sapiens) (UniProt Q15910); experiment: Inhibition of EZH2 in human A549 cells assessed as effect on IRF1 mRNA level after 6 hrs by RT-PCR analysis
# Summary of the method: (§1)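 Cells were treated for two four-day cycles with 2 μM GSK343 or UNC1999, then left untreated or stimulated with human IFNγ for 6 h. mRNA was measured by reverse transcription quantitative PCR and normalized to β-actin. Three biological replicates were run per treatment group.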
# [2] = biological target: Histone-lysine N-methyltransferase EZH2 (Homo sapiens) (UniProt Q15910); experiment: Inhibition of EZH2 in human A549 cells assessed as effect on IRF1 mRNA level after 6 hrs by RT-PCR analysis in presence of IFN-gamma; summary of the method: as §1
# [3] = biological target: Histone-lysine N-methyltransferase EZH2 (Homo sapiens) (UniProt Q15910); experiment: Inhibition of EZH2 in human A549 cells assessed as increase in IFN-gamma-induced CXCL10 level for 24 hrs by ELISA
# Summary of the method: (§2)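 A549 cells were pretreated for two four-day cycles with 2 μM UNC1999 or with DMSO. They were seeded at 3×10^4/well, allowed to settle for 4 h, then given the indicated concentrations of IFNγ, IL1β, LPS or TNFα for 24 h. Secreted IL6, IL8 or CXCL10 in the supernatant was measured by ELISA in duplicate. n = 3; ANOVA followed by Fisher test.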
# [4] = biological target: Histone-lysine N-methyltransferase EZH2 (Homo sapiens) (UniProt Q15910); experiment: Inhibition of EZH2 in human A549 cells assessed as increase in IL-1beta-induced IL-6 level for 24 hrs by ELISA; summary of the method: as §2
# [5] = biological target: Histone-lysine N-methyltransferase EZH2 (Homo sapiens) (UniProt Q15910); experiment: Inhibition of EZH2 in human A549 cells assessed as increase in TNF-alpha-induced IL-6 level for 24 hrs by multiplexing laser bead assay
# Summary of the method: (§3)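 A549 cells were pretreated with vehicle or UNC1999 over two four-day cycles at 2 μM. They were seeded at 3×10^4/well, rested for 4 h, then exposed for 24 h to no stimulus, 5 μg/ml E. coli LPS or 10 U/ml TNFα. Secreted cytokines in the supernatants were quantified by a 41-plex laser bead assay.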
# [6] = biological target: Histone-lysine N-methyltransferase EZH2 (Homo sapiens) (UniProt Q15910); experiment: Inhibition of EZH2 in human MCF7 cells assessed as effect on HPRT mRNA level after 6 hrs by RT-PCR analysis in presence of IFN-gamma; summary of the method: as §1
# [7] = biological target: Histone-lysine N-methyltransferase EZH2 (Homo sapiens) (UniProt Q15910); experiment: Inhibition of EZH2 in human A549 cells assessed as increase in LPS-induced CSF-3 level for 24 hrs by multiplexing laser bead assay; summary of the method: as §3
# [8] = biological target: Histone-lysine N-methyltransferase EZH2 (Homo sapiens) (UniProt Q15910); experiment: Inhibition of EZH2 in human A549 cells assessed as increase in TNF-alpha-induced IL-6 level for 24 hrs by ELISA; summary of the method: as §2
# [9] = biological target: Histone-lysine N-methyltransferase EZH2 (Homo sapiens) (UniProt Q15910); experiment: Inhibition of EZH2 in human A549 cells assessed as increase in LPS-induced IL-6 level for 24 hrs by multiplexing laser bead assay; summary of the method: as §3
# [10] = biological target: Histone-lysine N-methyltransferase EZH2 (Homo sapiens) (UniProt Q15910); experiment: Inhibition of EZH2 in human MCF7 cells assessed as effect on HPRT mRNA level after 6 hrs by RT-PCR analysis; summary of the method: as §1
# [11] = biological target: Histone-lysine N-methyltransferase EZH2 (Homo sapiens) (UniProt Q15910); experiment: Inhibition of EZH2 in human ASPC1 cells assessed as effect on IRF1 mRNA level after 6 hrs by RT-PCR analysis in presence of IFN-gamma; summary of the method: as §1
# [12] = biological target: Histone-lysine N-methyltransferase EZH2 (Homo sapiens) (UniProt Q15910); experiment: Inhibition of EZH2 in human A549 cells assessed as increase in TNF-alpha-induced CXCL-10 level for 24 hrs by multiplexing laser bead assay; summary of the method: as §3
# [13] = biological target: Histone-lysine N-methyltransferase EZH2 (Homo sapiens) (UniProt Q15910); experiment: Inhibition of EZH2 in human MCF7 cells assessed as decrease in H3K27me3 levels at 2 uM after 6 hrs by Western blot analysis
# [14] = biological target: Histone-lysine N-methyltransferase EZH2 (Homo sapiens) (UniProt Q15910); experiment: Inhibition of EZH2 in human A549 cells assessed as increase in IFN-gamma-induced SUZ12-repressed ISGs mRNA level after 6 hrs by RT-PCR analysis; summary of the method: as §1
# [15] = biological target: Histone-lysine N-methyltransferase EZH2 (Homo sapiens) (UniProt Q15910); experiment: Inhibition of EZH2 in human HeLa cells assessed as effect on HPRT mRNA level after 6 hrs by RT-PCR analysis; summary of the method: as §1
# [16] = biological target: Histone-lysine N-methyltransferase EZH2 (Homo sapiens) (UniProt Q15910); experiment: Inhibition of EZH2 in human A549 cells assessed as increase in TNF-alpha-induced PDGFA level for 24 hrs by multiplexing laser bead assay; summary of the method: as §3
# [17] = biological target: Histone-lysine N-methyltransferase EZH2 (Homo sapiens) (UniProt Q15910); experiment: Inhibition of EZH2 in human MCF7 cells assessed as effect on PITX2 mRNA level after 6 hrs by RT-PCR analysis in presence of IFN-gamma
# Summary of the method: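 Cells pretreated for two 4-day cycles with 2 µM GSK343 or UNC1999, then left unstimulated or given human IFNγ for 6 h. RNA reverse-transcribed and measured by quantitative PCR, normalized to β-actin. Three biological replicates per treatment group.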
# [18] = biological target: Histone-lysine N-methyltransferase EZH2 (Homo sapiens) (UniProt Q15910); experiment: Inhibition of EZH2 in human A549 cells assessed as increase in LPS-induced PDGFA level for 24 hrs by multiplexing laser bead assay; summary of the method: as §3
# [19] = biological target: Histone-lysine N-methyltransferase EZH2 (Homo sapiens) (UniProt Q15910); experiment: Inhibition of EZH2 in human HeLa cells assessed as effect on PITX2 mRNA level after 6 hrs by RT-PCR analysis; summary of the method: as §1
# [20] = biological target: Histone-lysine N-methyltransferase EZH2 (Homo sapiens) (UniProt Q15910); experiment: Inhibition of EZH2 in human ASPC1 cells assessed as effect on IRF1 mRNA level after 6 hrs by RT-PCR analysis; summary of the method: as §1
# [21] = biological target: Histone-lysine N-methyltransferase EZH2 (Homo sapiens) (UniProt Q15910); experiment: Inhibition of EZH2 in human A549 cells assessed as increase in LPS-induced IL-6 level for 24 hrs by ELISA; summary of the method: as §2
# [22] = biological target: Histone-lysine N-methyltransferase EZH2 (Homo sapiens) (UniProt Q15910); experiment: Inhibition of EZH2 in human A549 cells assessed as increase in TNF-alpha-induced TGFA level for 24 hrs by multiplexing laser bead assay; summary of the method: as §3
# [23] = biological target: Histone-lysine N-methyltransferase EZH2 (Homo sapiens) (UniProt Q15910); experiment: Inhibition of EZH2 in human HeLa cells assessed as effect on IRF1 mRNA level after 6 hrs by RT-PCR analysis in presence of IFN-gamma; summary of the method: as §1
# [24] = biological target: Histone-lysine N-methyltransferase EZH2 (Homo sapiens) (UniProt Q15910); experiment: Inhibition of EZH2 in human A549 cells assessed as increase in TNF-alpha-induced VEGFA level for 24 hrs by multiplexing laser bead assay; summary of the method: as §3
# [25] = biological target: Histone-lysine N-methyltransferase EZH2 (Homo sapiens) (UniProt Q15910); experiment: Inhibition of EZH2 in human A549 cells assessed as increase in TNF-alpha-induced CCL-5 level for 24 hrs by multiplexing laser bead assay; summary of the method: as §3
# [26] = biological target: Histone-lysine N-methyltransferase EZH2 (Homo sapiens) (UniProt Q15910); experiment: Inhibition of EZH2 in human A549 cells assessed as increase in LPS-induced VEGF-A level for 24 hrs by multiplexing laser bead assay; summary of the method: as §3
# [27] = biological target: Histone-lysine N-methyltransferase EZH2 (Homo sapiens) (UniProt Q15910); experiment: Inhibition of EZH2 in human A549 cells assessed as increase in LPS-induced IL-8 level for 24 hrs by ELISA; summary of the method: as §2
# Chain of Histone-lysine N-methyltransferase EZH2 (Homo sapiens) (Q15910 whole entry, looked up): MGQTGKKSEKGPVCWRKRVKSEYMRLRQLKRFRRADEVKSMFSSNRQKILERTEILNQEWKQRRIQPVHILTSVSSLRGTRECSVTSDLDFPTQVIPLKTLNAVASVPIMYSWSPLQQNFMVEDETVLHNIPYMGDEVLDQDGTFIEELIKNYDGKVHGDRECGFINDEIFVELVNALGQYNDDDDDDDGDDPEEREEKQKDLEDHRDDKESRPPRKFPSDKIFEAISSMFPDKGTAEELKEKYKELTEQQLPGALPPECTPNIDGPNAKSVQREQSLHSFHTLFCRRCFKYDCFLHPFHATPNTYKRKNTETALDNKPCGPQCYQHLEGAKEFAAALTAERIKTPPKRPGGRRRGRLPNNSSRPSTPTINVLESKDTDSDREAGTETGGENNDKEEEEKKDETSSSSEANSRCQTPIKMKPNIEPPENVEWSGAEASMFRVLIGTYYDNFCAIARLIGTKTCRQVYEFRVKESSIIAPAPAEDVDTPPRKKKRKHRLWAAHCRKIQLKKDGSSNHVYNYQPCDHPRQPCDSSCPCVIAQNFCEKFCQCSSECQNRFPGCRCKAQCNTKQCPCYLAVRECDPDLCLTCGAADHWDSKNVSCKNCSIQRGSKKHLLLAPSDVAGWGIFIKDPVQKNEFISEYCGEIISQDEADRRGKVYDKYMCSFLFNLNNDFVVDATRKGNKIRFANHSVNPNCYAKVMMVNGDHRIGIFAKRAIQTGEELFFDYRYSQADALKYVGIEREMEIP
compound,measurement,setting,value
CCCc1cc(C)[nH]c(=O)c1CNC(=O)c1cc(-c2ccc(N3CCN(C(C)C)CC3)nc2)cc2c1cnn2C(C)C,inhibition,[1],inactive
same,inhibition,[2],inactive
same,inhibition,[3],Active
same,inhibition,[4],Active
same,inhibition,[5],Active
same,inhibition,[6],inactive
same,inhibition,[7],Active
same,inhibition,[8],Active
same,inhibition,[9],Active
same,inhibition,[10],inactive
same,inhibition,[11],inactive
same,inhibition,[12],Active
same,inhibition,[13],Active
same,inhibition,[14],Active
same,inhibition,[15],inactive
same,inhibition,[16],Active
same,inhibition,[17],inactive
same,inhibition,[18],Active
same,inhibition,[19],inactive
same,inhibition,[20],inactive
same,inhibition,[21],Active
same,inhibition,[22],Active
same,inhibition,[23],inactive
same,inhibition,[24],Active
same,inhibition,[25],Active
same,inhibition,[26],Active
same,inhibition,[27],Active
